Measured values: ChEMBL document CHEMBL2040734, “Benzothiazoles: search for anticancer agents” (2012)

Tests used:
Format in all cases: functional
UACC-62 = test: Cytotoxicity against human UACC62 cells assessed as cell growth at 10 uM after 48 hrs by sulforhodamine B assay; settings: UACC-62, 48 h, read-out: Activity
UACC-257 [1] = test: Cytotoxicity against human UACC257 cells assessed as cell growth at 100 uM after 48 hrs by sulforhodamine B assay; settings: UACC-257, 48 h, read-out: Activity
UO-31 [2] = test: Cytotoxicity against human UO31 cells assessed as cell growth at 10 uM after 48 hrs by sulforhodamine B assay; settings: UO-31, 48 h, read-out: Activity
SK-MEL-5 [3] = test: Growth inhibition of human SK-MEL-5 cells after 48 hrs by sulforhodamine B assay; settings: SK-MEL-5, 48 h
How it was run: (§1)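 Adherent NCI-60 lines were grown in RPMI 1640 with 5% FBS and 2 mM L-glutamine, plated at 5000–40,000 cells/well and preincubated 24 h. They were then exposed to five concentrations (0.01–100 µM, from a DMSO stock) for 48 h at 37 °C, 5% CO2. Cells were fixed with cold TCA (10% final, 60 min, 4 °C) and stained with 0.4% SRB. Dye was solubilized in 10 mM Tris base and A515 read. GI50 was derived from time-zero, control and treated absorbances.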

SF-295 = test: Cytotoxicity against human SF295 cells assessed as cell growth at 10 uM after 48 hrs by sulforhodamine B assay; settings: SF-295, 48 h, read-out: Activity
UACC-257 [4] = test: Growth inhibition of human UACC257 cells after 48 hrs by sulforhodamine B assay; settings: UACC-257, 48 h; for CC50: read-out: LC50 (the source's name); how it was run: as §1
NCI-H23 = test: Cytotoxicity against human NCI-H23 cells assessed as cell growth at 10 '-5 M after 48 hrs by sulforhodamine B assay; settings: NCI-H23, 48 h, read-out: Activity
HCC 2998 = test: Cytotoxicity against human HCC2998 cells assessed as cell growth at 0.1 uM after 48 hrs by sulforhodamine B assay; settings: HCC 2998, 48 h, read-out: Activity
How it was run: (§2)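 Five-dose NCI panel run at 0.01, 0.1, 1, 10 and 100 µM. Cells were in RPMI 1640 with 5% FBS and 2 mM L-glutamine, seeded at 5000–40,000 cells/well and pre-incubated 24 h. Drug was diluted from a DMSO stock into medium with 50 µg/ml gentamicin. Exposure was 48 h at 37 °C, 5% CO2. Cells were fixed with cold TCA and stained with 0.4% SRB, read at 515 nm. Percent growth came from time-zero, control and test absorbances.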

HT-29 = test: Cytotoxicity against human HT-29 cells assessed as cell growth at 1 uM after 48 hrs by sulforhodamine B assay; settings: HT-29, 48 h, read-out: Activity; how it was run: as §2
MCF7 = test: Cytotoxicity against human MCF7 cells assessed as cell growth at 10 uM after 48 hrs by sulforhodamine B assay; settings: MCF7, 48 h, read-out: Activity
OVCAR-4 = test: Cytotoxicity against human OVCAR4 cells assessed as cell growth at 10 '-5 M after 48 hrs by sulforhodamine B assay; settings: OVCAR-4, 48 h, read-out: Activity
SNB-19 = test: Cytotoxicity against human SNB19 cells assessed as cell growth at 100 uM after 48 hrs by sulforhodamine B assay; settings: SNB-19, 48 h, read-out: Activity
[5] = Cytotoxicity against human Hs 578T cells assessed as cell growth at 10 '-5 M after 48 hrs by sulforhodamine B assay; settings: read-out: Activity
How it was run: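 Primary one-dose screen across the NCI 60-line panel at 10 µM. Cells were grown in RPMI 1640 with 5% FBS and 2 mM L-glutamine and held 24 h before drug. Drug was diluted from a DMSO concentrate. Exposure was 48 h at 37 °C, 5% CO2. Cells were fixed with TCA and stained with SRB, with absorbance read at 515 nm. Percent growth was calculated against time-zero and untreated control.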

HOP-62 = test: Growth inhibition of human HOP62 cells after 48 hrs by sulforhodamine B assay; settings: HOP-62, 48 h; for CC50: read-out: LC50 (the source's name); how it was run: as §1
OVCAR-8 = test: Cytotoxicity against human OVCAR8 cells assessed as cell growth at 0.01 uM after 48 hrs by sulforhodamine B assay; settings: OVCAR-8, 48 h, read-out: Activity
DU-145 = test: Growth inhibition of human DU145 cells after 48 hrs by sulforhodamine B assay; settings: DU-145, 48 h; for CC50: read-out: LC50 (the source's name); how it was run: as §1
HCT-15 = test: Cytotoxicity against human HCT15 cells assessed as cell growth at 100 uM after 48 hrs by sulforhodamine B assay; settings: HCT-15, 48 h, read-out: Activity; how it was run: as §2
OVCAR-3 = test: Cytotoxicity against human OVCAR3 cells assessed as cell growth at 0.1 uM after 48 hrs by sulforhodamine B assay; settings: OVCAR-3, 48 h, read-out: Activity
UACC-257 [6] = test: Cytotoxicity against human UACC257 cells assessed as cell growth at 1 uM after 48 hrs by sulforhodamine B assay; settings: UACC-257, 48 h, read-out: Activity
SW-620 = test: Cytotoxicity against human SW620 cells assessed as cell growth at 1 uM after 48 hrs by sulforhodamine B assay; settings: SW-620, 48 h, read-out: Activity
SK-MEL-5 [7] = test: Cytotoxicity against human SK-MEL-5 cells assessed as cell growth at 10 '-5 M after 48 hrs by sulforhodamine B assay; settings: SK-MEL-5, 48 h, read-out: Activity
UO-31 [8] = test: Cytotoxicity against human UO31 cells assessed as cell growth at 0.01 uM after 48 hrs by sulforhodamine B assay; settings: UO-31, 48 h, read-out: Activity
UACC-257 [9] = test: Cytotoxicity against human UACC257 cells assessed as cell growth at 10 uM after 48 hrs by sulforhodamine B assay; settings: UACC-257, 48 h, read-out: Activity
CAKI-1 = test: Cytotoxicity against human Caki1 cells assessed as cell growth at 0.1 uM after 48 hrs by sulforhodamine B assay; settings: CAKI-1, 48 h, read-out: Activity
How it was run: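 NCI-60 five-dose screen. Cells were grown in RPMI 1640 with 5% FBS and 2 mM L-glutamine and preincubated 24 h. Compound (DMSO stock) was tested at 0.01, 0.1, 1, 10 and 100 µM for 48 h at 37 °C. Cells were fixed in situ with cold TCA (final 10%) and stained with 0.4% SRB. A515 was read, and percent growth was calculated against time-zero and control plates.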

SF-539 = test: Cytotoxicity against human SF539 cells assessed as cell growth at 10 '-5 M after 48 hrs by sulforhodamine B assay; settings: SF-539, 48 h, read-out: Activity
[10] = Cytotoxicity against human Hs 578T cells assessed as cell growth at 1 uM after 48 hrs by sulforhodamine B assay; settings: read-out: Activity; how it was run: as §2
MDA-MB-435 = test: Growth inhibition of human MDA-MB-435 cells after 48 hrs by sulforhodamine B assay; settings: MDA-MB-435, 48 h; for CC50: read-out: LC50 (the source's name); how it was run: as §1
KM12 = test: Cytotoxicity against human KM12 cells assessed as cell growth at 0.1 uM after 48 hrs by sulforhodamine B assay; settings: KM12, 48 h, read-out: Activity

Clc1cccc(Cl)c1Nc1nc2cccc(Cl)c2s1
growth at 10 µM (UACC-62): -85% | growth at 100 µM (UACC-257 [1]): -67% | growth at 10 µM (UO-31 [2]): -91% | GI50 (SK-MEL-5 [3]): 1 µM | LC50 (SK-MEL-5 [3]): 4.93 µM | TGI (SK-MEL-5 [3]): 2.22 µM | growth at 10 µM (SF-295): -87% | GI50 (UACC-257 [4]): 1.35 µM | TGI (UACC-257 [4]): 3.1 µM | CC50 (UACC-257 [4]): 7.09 µM | growth at 10 µM (NCI-H23): -10.5% | growth at 0.1 µM (HCC 2998): 87% | growth at 1 µM (HT-29): 65% | growth at 10 µM (MCF7): -86% | growth at 10 µM (OVCAR-4): 6.72% | growth at 100 µM (SNB-19): -63% | growth at 10 µM [5]: -11.4% | GI50 (HOP-62): 1.27 µM | TGI (HOP-62): 2.62 µM | CC50 (HOP-62): 5.38 µM | growth at 0.01 µM (OVCAR-8): 101% | GI50 (DU-145): 1.41 µM | TGI (DU-145): 2.75 µM | CC50 (DU-145): 5.39 µM | growth at 100 µM (HCT-15): -74% | growth at 0.1 µM (OVCAR-3): 97% | growth at 1 µM (UACC-257 [6]): 68% | growth at 1 µM (SW-620): 69% | growth at 10 µM (SK-MEL-5 [7]): -71.3% | growth at 0.01 µM (UO-31 [8]): 88% | growth at 10 µM (UACC-257 [9]): -71% | growth at 0.1 µM (CAKI-1): 73% | growth at 10 µM (SF-539): -47.5% | growth at 1 µM [10]: 49% | GI50 (MDA-MB-435): 0.813 µM | TGI (MDA-MB-435): 2.38 µM | CC50 (MDA-MB-435): 6.05 µM | growth at 0.1 µM (KM12): 101%

Cc1ccc2nc(Nc3c(C)cccc3C)sc2c1
growth at 10 µM (UACC-62): 23% | growth at 100 µM (UACC-257 [1]): 73% | growth at 10 µM (UO-31 [2]): 49% | LC50 (SK-MEL-5 [3]): > 100 µM | TGI (SK-MEL-5 [3]): > 100 µM | growth at 10 µM (SF-295): 15% | GI50 (UACC-257 [4]): > 100 µM | TGI (UACC-257 [4]): > 100 µM | CC50 (UACC-257 [4]): > 100 µM | growth at 10 µM (NCI-H23): 57.5% | growth at 0.1 µM (HCC 2998): 90% | growth at 1 µM (HT-29): 39% | growth at 10 µM (MCF7): 19% | growth at 10 µM (OVCAR-4): 63% | growth at 100 µM (SNB-19): 30% | growth at 10 µM [5]: 54.1% | GI50 (HOP-62): 3.86 µM | TGI (HOP-62): > 100 µM | CC50 (HOP-62): > 100 µM | growth at 0.01 µM (OVCAR-8): 103% | GI50 (DU-145): > 100 µM | TGI (DU-145): > 100 µM | CC50 (DU-145): > 100 µM | growth at 100 µM (HCT-15): 40% | growth at 0.1 µM (OVCAR-3): 108% | growth at 1 µM (UACC-257 [6]): 83% | growth at 1 µM (SW-620): 49% | growth at 10 µM (SK-MEL-5 [7]): 26.8% | growth at 0.01 µM (UO-31 [8]): 90% | growth at 10 µM (UACC-257 [9]): 70% | growth at 0.1 µM (CAKI-1): 83% | growth at 10 µM (SF-539): 45.3% | growth at 1 µM [10]: 64% | GI50 (MDA-MB-435): 0.242 µM | TGI (MDA-MB-435): 0.822 µM | CC50 (MDA-MB-435): > 100 µM | growth at 0.1 µM (KM12): 103%
